Assay outcomes (PubChem BioAssay)
SMARCA2 act: increases SMARCA2 function in MMTV reporter cells; activation, % at 9.1 µM; MG213 cells, MMTV-luciferase reporter, dexamethasone, overnight; 370,000 compounds, 1% hits; AID 652017; in the data active means activation above about 7.8%;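 further: 0% = vehicle wells and 100% = reference activator wells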
MC4R antag cAMP: blocks human MC4R cAMP signaling; MC4R-expressing cells, MTII-stimulated cAMP, LANCE TR-FRET; inhibition, % at 6.5 µM; 360,000 compounds, 0.48% hits; AID 540295;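 active means inhibition above its plate's cutoff, the mean of tested wells on that plate plus 3 SD, cut at about 29% in these data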;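 further: 0% = Melanotan II alone and 100% = Melanotan II plus saturating MCL0020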
Target sequence (P32245 whole entry, looked up): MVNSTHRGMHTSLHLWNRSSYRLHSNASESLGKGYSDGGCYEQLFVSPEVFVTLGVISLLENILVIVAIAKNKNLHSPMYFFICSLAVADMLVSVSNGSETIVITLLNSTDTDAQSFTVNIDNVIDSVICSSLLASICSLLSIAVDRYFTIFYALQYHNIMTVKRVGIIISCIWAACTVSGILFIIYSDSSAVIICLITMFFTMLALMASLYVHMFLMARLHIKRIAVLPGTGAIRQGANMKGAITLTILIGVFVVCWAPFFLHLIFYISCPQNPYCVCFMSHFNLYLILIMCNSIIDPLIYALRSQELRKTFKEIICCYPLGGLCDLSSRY
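Material: U2OS-MC4R stable cell line | Reagent: Melanotan II challenge after compound preincubation | Doses: One concentration, 6.5 µM nominal | Incubation: 30-min compound preincubation, 1-h Melanotan II challenge, 1-h detection, room temperature | Signal: TR-FRET cAMP assay | Replicates: One well per compound, no replicates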
ATG4B inhibitor: ATG4B (human) cysteine protease inhibition; inhibition, % at 8.33 µM; AID 504462; ATG4B cleavage of LC3-PLA2, NBD-HPC fluorescence, 1 h; Q9Y4P1; 340,000 compounds, 0.51% hits; in the data active means inhibition above about 40%
MPTP inh: inhibitors of mitochondrial permeability transition pore | isolated mouse mitochondria, Ca2+ swelling absorbance, 30 min | inhibition, % at 10 µM | 360,000 compounds, 1.4% hits;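 active means inhibition of 50% or more, scaled per plate between neutral and stimulator controls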;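 further: 0% = DMSO wells given calcium and 100% = 1 mM EGTA wells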
MC4R barr agon: activates human MC4R beta-arrestin recruitment; activation, % at 8.9 µM; P32245; U2OS MC4R beta-arrestin complementation, luminescence; percent of melanotan II response, DMSO zero; 360,000 compounds, 0.98% hits; AID 540308;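 active means activation above a per-plate cutoff, the mean activation of sample wells on that plate plus 3 SD, cut at about 8% in these data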
ATG4B confirm: confirmation of human ATG4B inhibitors; shares compounds with ATG4B inhibitor; inhibition, % at 8.33 µM; ATG4B protease fluorescent substrate cleavage assay; 320 compounds, 92% hits; in the data active means inhibition above about 39%
PLA2 ctr: counter-screen for ATG4B inhibitors: human phospholipase A2. shares compounds with ATG4B inhibitor. purified PLA2, NBD-C6-HPC fluorescence, 45 min. inhibition, % at 8.33 µM. 1,600 compounds, 66% hits; in the data active means inhibition above about 50%
Target sequence (P04054 whole entry, looked up): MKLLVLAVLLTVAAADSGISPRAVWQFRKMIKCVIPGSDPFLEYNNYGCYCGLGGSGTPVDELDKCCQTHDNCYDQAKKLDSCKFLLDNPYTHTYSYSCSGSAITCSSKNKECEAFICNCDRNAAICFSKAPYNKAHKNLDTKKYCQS
An asterisk follows results filed as active; nt = no result shown. Sampled rows, rich in hits. Any-hit rate of the full collection: about 4.1%.

SMILES | SMARCA2 act | MC4R antag cAMP | ATG4B inhibitor | MPTP inh | MC4R barr agon | PLA2 ctr | others
Cc1nc(N2CCN(C(=O)c3ccco3)CC2)c2c3c(sc2n1)CCCC3 | 2.2 | 28.2 | 68.3* | 1.0 | 2.3 | 66.9*
CN(CCOC(=O)c1cc2ccccc2o1)C1CN(Cc2cn(Cc3ccccc3C(F)(F)F)nn2)S(=O)(=O)C1 (stereo not given) | -1.6 | nt | nt | nt | nt | nt
CCc1nnc(NC(=O)CSc2ncnc3c2oc2ccccc23)s1 | 1.1 | 5.3 | -10.8 | -0.7 | -1.2 | nt
COc1ccc(N(CC(=O)Nc2ccccc2C(=O)O)S(=O)(=O)c2ccc(C)c([N+](=O)[O-])c2)cc1 | -2.0 | -7.7 | 58.8* | 1.2 | 0.6 | 62.2*
CC(C)C[C@H]1COc2cccc(F)c2S(=O)(=O)N1Cc1cn(Cc2ccc(C(F)(F)F)cc2)nn1 | -3.0 | nt | nt | nt | nt | nt
O=C(NCc1ccc(F)cc1)c1ccccc1OCc1ccccc1 | -2.3 | -5.1 | 47.2* | 3.5 | -0.3 | 52.0*
CCOC(=O)CSc1nc2ccccc2c(=O)n1C1CCCC1 | -3.4 | -2.6 | 43.6* | 0.4 | 0.1 | 64.8*
COc1c(Br)cc(Br)cc1/C=N/NC(=O)c1ccncc1 | -0.5 | 0.2 | -13.0 | -3.8 | -1.7 | nt
O=C(Nc1nnc(Cc2c[nH]c3ccccc23)s1)c1ccc(Cl)cc1Cl | -1.0 | -7.9 | 52.1* | -0.5 | 4.7 | 50.6*
O=C(O)c1ccc(-c2ccc(/C=c3/sc4nc5ccccc5n4c3=O)o2)cc1Cl | 1.2 | 4.1 | 49.7* | 1.4 | -1.8 | 19.2 | ATG4B confirm=81.6*
C[C@@H](NC(=O)/C(C#N)=C/c1ccc(O)c(O)c1)c1ccccc1 | -4.7 | -7.1 | -1.8 | -1.7 | -2.4 | nt
CCOCCCNC(=O)C1CCN(Cc2ccc(OCc3ccccc3)c(OC)c2)CC1 | 0.7 | 2.5 | -2.1 | 0.8 | -1.6 | nt
COc1ccc2c(c1)OC(c1ccccc1)(C(F)(F)F)NC2=O (stereo not given) | 3.9 | 7.5 | -10.8 | 7.9 | -2.2 | nt
COc1ccccc1N1CCN(C(=O)C2CC2)CC1 | 0.7 | -4.2 | -1.7 | 1.4 | -1.3 | nt
CCCCCCCCN1CCS(=O)(=O)N(Cc2ccccc2)C(C(=O)OC)C1 (stereo not given) | -2.6 | nt | nt | nt | nt | nt
Cc1ccc(NC(=O)C2CCN(c3ncnc4c3nc3n4CCCCC3)CC2)cc1Cl | -3.1 | 1.7 | 60.2* | 1.2 | 3.0 | 68.5*
CC1CCCCC1NC(=O)COC(=O)c1c2c(nc3ccccc13)/C(=C/c1ccco1)CC2 (stereo not given) | -3.1 | 3.6 | 53.1* | 4.9 | 1.0 | 44.7 | ATG4B confirm=75.1*
COc1cc(C(N)=O)cc(Cl)c1OCc1ccccc1 | -3.6 | -2.2 | 59.8* | -2.1 | -1.1 | 60.0*
CS(=O)(=O)N1CCC[C@]2(CC[C@H](CCC#N)O2)C1 | 1.2 | nt | nt | nt | nt | nt
COc1ccc(CNC(=O)C2CCCN(c3nc4ccccc4o3)C2)cc1 (stereo not given) | -5.5 | nt | nt | nt | nt | nt
O=C1CCC2(CCC(c3ccccc3)CC2)N1CCCO (stereo not given) | -3.5 | nt | nt | nt | nt | nt
O=C(NC1CCCC1)c1ccccc1OCc1ccccc1 | 1.2 | -2.5 | 65.6* | -0.2 | -0.8 | 73.1*
Cc1ccc(S(=O)(=O)Nc2ccccc2/C=N/c2nc3ccccc3n2C(C)C)cc1 | -1.4 | 1.7 | 54.7* | 2.1 | -0.5 | 43.0 | ATG4B confirm=57.2*
CCc1ccccc1NC(=S)/N=C(\N)Nc1nc(C)c2cc(C)ccc2n1 | 3.8 | -4.9 | 79.7* | 0.5 | 1.9 | 82.0*
COc1ccc(-n2cccc2/C=C2\C(=N)N3N=C(c4ccco4)SC3=NC2=O)cc1 | -4.0 | 6.8 | 40.4* | 10.3 | 6.3 | 37.9 | ATG4B confirm=49.1*
CC(=O)N1CCN(c2ccc(N3CCN(Cc4ccccc4)[C@H](C)C3)c(C)c2)[C@H](C)C1 | -4.0 | nt | nt | nt | nt | nt
CCNC(=S)N1CCN(c2nc(CC)nc3sc4c(c23)CCCC4)CC1 | -1.1 | 9.8 | 72.6* | 0.4 | -1.6 | 83.0*
O=C(/C=C\c1ccccc1OC(=O)c1ccccc1F)c1cc2ccccc2o1 | 3.6 | -11.5 | 44.6* | 2.5 | -1.3 | 51.2*
O=C(Nc1cccc(N=Cc2cc(Br)cc(Br)c2O)c1)c1ccco1 | -0.2 | 6.4 | 68.7* | 23.6 | -2.4 | 60.0*
